Experimental findings from ChEMBL document CHEMBL1629489, “Novel 6-[(hetero)arylamino]thieno[3,2-b]pyridines: synthesis and antitumoral activities” (2010) are described below.

Assay type in all cases: functional
For one test, the system named is MCF7. The test can be described thus: Growth inhibition of human MCF7 cells after 48 hrs by sulforhodamine B assay. The following applies: MCF7, 48 h. In a few lines:
(§1)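 Adherent cells in RPMI-1640 with 5% heat-inactivated FBS, 2 mM glutamine and penicillin/streptomycin at 37 °C and 5% CO₂. Plated at 1.5 × 10⁵ cells/mL (MCF-7) or 0.75 × 10⁵ cells/mL (A375-C5, NCI-H460), then incubated 24 h. Exposed 48 h to five serial dilutions from DMSO stocks (≤0.25% DMSO). SRB staining, absorbance at 492 nm. GI50 is the mean ± SEM of three independent duplicate experiments.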
(In SRB staining, fixed cells bind dye roughly in proportion to their protein.)

A short description of test [1]: Growth inhibition of human A375-C5 cells after 48 hrs by sulforhodamine B assay. The following applies: A375-C5, 48 h. In a few lines: as §1
The next test concerns NCI-H460. The test can be described thus: Growth inhibition of human NCI-H460 cells after 48 hrs by sulforhodamine B assay. The following applies: NCI-H460, 48 h. A digest of the protocol:
as §1

Molecules are shown by their SMILES.

As a reminder, the GI50 is the concentration that inhibits growth by half. The low end stands for more potent growth inhibition, the high end for less potent growth inhibition. With `COC(=O)c1sc2cc(Nc3cc(OC)ccc3Cl)cnc2c1N`, the values for the 50% growth inhibitory concentration (GI50) (in the test on MCF7; in test [1]; in the test with NCI-H460) were 22.1 µM, 25.8 µM and 21.7 µM, respectively.
The matching figures for `COC(=O)c1sc2cc(Nc3ccc(OC)cc3)cnc2c1N`: 124 µM, over 150 µM and 95 µM.
With `COC(=O)c1sc2cc(Nc3cccnc3)cnc2c1N`, the 50% growth inhibitory concentration (GI50) in the test on MCF7 is 82.4 µM; in test [1], over 150 µM; with NCI-H460, 49.4 µM.
With `COC(=O)c1sc2cc(Nc3nccc4ccccc34)cnc2c1N`, the concentration for 50% growth inhibition (GI50) (with MCF7; in test [1]; in the test with NCI-H460) was over 150 µM in each case.
Consider `COC(=O)c1sc2cc(Nc3ccccn3)cnc2c1N`, for which the GI50 (in the test with MCF7; in test [1]; in the test with NCI-H460) was over 150 µM in each case.
On to `COC(=O)c1sc2cc(Nc3ncccn3)cnc2c1N`, for which the concentration for 50% growth inhibition (GI50) (with MCF7; in test [1]; in the test with NCI-H460) was over 150 µM throughout.
With `COC(=O)c1sc2cc(Nc3ccc(OC)c(OC)c3)cnc2c1N`, the GI50 in the test on MCF7 turned out to be 30 µM; in test [1], 26.3 µM; with NCI-H460 it was 26.2 µM.
As for `COc1cccc2c1C(=O)c1c(O)c3c(c(O)c1C2=O)C[C@@](O)(C(=O)CO)C[C@@H]3O[C@H]1C[C@H](N)[C@H](O)[C@H](C)O1` [DOXORUBICIN], the results for the GI50 (with MCF7; in test [1]; with NCI-H460) were 0.0433 µM, 0.13 µM and 0.0356 µM, respectively.
As to `COC(=O)c1sc2cc(Nc3nc4ccccc4s3)cnc2c1N`, the results for the 50% growth inhibitory concentration (GI50) (with MCF7; in test [1]; with NCI-H460) were 6 µM, 3.5 µM and 6.4 µM, respectively.
As for `COC(=O)c1sc2cc(Nc3cc(OC)cc(OC)c3)cnc2c1N`, the concentration for 50% growth inhibition (GI50) (with MCF7; in test [1]; with NCI-H460) was over 150 µM throughout.
`COC(=O)c1sc2cc(Nc3ccc(F)cc3Br)cnc2c1N`: the GI50 amounted to 28.9 µM in the test on MCF7, 34 µM in test [1] and 31.3 µM in the test with NCI-H460.
For `COC(=O)c1sc2cc(Nc3ccc(OC)cc3OC)cnc2c1N`, the GI50 was found to be 26.3 µM in the test on MCF7, 27.3 µM in test [1] and 26.3 µM in the test with NCI-H460.
Take `COC(=O)c1sc2cc(Nc3ccccc3Br)cnc2c1N`: the GI50 with MCF7 amounted to 28.9 µM; in test [1], 34.1 µM; in the test on NCI-H460, 30.9 µM.
Regarding `COC(=O)c1sc2cc(Nc3ccc4[nH]ccc4c3)cnc2c1N`, the values for the GI50 (in the test on MCF7; in test [1]; with NCI-H460) were 18.1 µM, 17.3 µM and 15.8 µM, respectively.
